This is a sample that favours compounds with a hit; in the whole collection about 1.7% have one here.
Scp-1 inhibitor: Scp-1 (human) phosphatase inhibition. Q9GZU7. Recombinant Scp1, phosphopeptide, malachite green phosphate absorbance. inhibition, % at 20 µM. actives 0.88% (n = 340,000). AID 493091;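 active = inhibition above about 50% at 20 µM, limit read from the data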;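 also: plate controls were DMSO wells with enzyme for no effect and wells lacking enzyme for full effect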
Target sequence (Q9GZU7 76-261 limits assumed): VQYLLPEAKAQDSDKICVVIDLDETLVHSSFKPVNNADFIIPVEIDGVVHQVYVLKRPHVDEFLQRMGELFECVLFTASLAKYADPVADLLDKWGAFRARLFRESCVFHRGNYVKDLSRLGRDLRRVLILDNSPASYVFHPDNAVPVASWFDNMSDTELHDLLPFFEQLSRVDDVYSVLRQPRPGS
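Material – SCP-1 phosphatase catalytic domain, residues 76-261 · Buffer or medium – Acidic Tris acetate buffer with magnesium and detergent · Also added – Phospho 17-mer peptide substrate · Compound – single 20 µM dose, 1% DMSO · Times – 45 min room-temperature reaction, 5 min colour, 30 min stabiliser · Technique – Phosphate-binding colour reagent, absorbance read at 630 nm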
DNMT1 inh: inhibitors of human DNMT1; inhibition (reported as % activation of signal), % at 10 µM; DNMT1 molecular beacon, Hinp1I cleavage, fluorescence; P26358; AID 588458; actives 0.83% (n = 360,000); in the data active = inhibition above about 50%
STEP inh: blocks human striatal-enriched tyrosine phosphatase; P54829; recombinant STEP, OMFP fluorogenic substrate, fluorescence; inhibition, % at 20 µM; actives 0.25% (n = 360,000);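 active = inhibition at 20 µM, scaled per plate between control wells, above about 37%, limit read from the data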;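 also: 0% = DMSO with enzyme and substrate and 100% = substrate only without enzyme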
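System: STEP phosphatase, cell-free reaction; Buffer or medium: Bis-Tris pH 6.0 buffer with DTT, detergent; Incubation: 20 min at room temperature, dark; Measured by: fluorescence, 480/540 nm.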
LMPTP inh: blocks human LMPTP phosphatase; recombinant LMPTP-A, OMFP fluorogenic substrate, fluorescence intensity; inhibition, % at 20 µM; P24666; actives 0.22% (n = 360,000);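 active = compounds that cut the enzyme signal by at least half of the control window in the single-dose screen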;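 also: plate controls were DMSO wells with enzyme plus substrate for no effect and substrate without enzyme for full effect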
Target sequence (P24666 whole entry, looked up): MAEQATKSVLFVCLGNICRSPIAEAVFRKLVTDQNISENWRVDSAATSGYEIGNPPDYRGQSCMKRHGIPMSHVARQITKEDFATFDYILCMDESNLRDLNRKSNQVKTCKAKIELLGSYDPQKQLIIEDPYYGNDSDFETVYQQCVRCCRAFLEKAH
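Assay system: LMPTP-A enzyme. Input: 0.625 nM LMPTP-A final. Probe or stimulus: 400 µM OMFP. Compound dosing: single 20 µM dose. Schedule: 50 min dark incubation at room temperature. Detection: fluorescence intensity of OMFP turnover product. Read-out: percent inhibition versus substrate-only and uninhibited controls. Benchmarks: no-enzyme low control, uninhibited high control.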
SUMO1 PPI mod: SUMO1-SIM interaction modulation; P63165; SUMO1 binding to a labelled peptide, TR-FRET, 1 h; inhibition, % at 20 µM; actives 0.33% (n = 360,000); in the data active = inhibition above about 37%
Target sequence (P63165 whole entry, looked up): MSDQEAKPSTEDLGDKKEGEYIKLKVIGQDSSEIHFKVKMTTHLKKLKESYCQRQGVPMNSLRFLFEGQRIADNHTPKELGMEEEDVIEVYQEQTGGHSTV
Beacon interf DR: counter-screen for DNMT1 inhibitors: spectral interference, dose response | shares compounds with DNMT1 inh | IC50, µM | AID 602382 | molecular beacon fluorescence | 200 tested, under 10 active; call rule not given here
DNMT1 inh conf: DNMT1 inhibition confirmation, single concentration; DNMT1 molecular beacon HinP1I cleavage, fluorescence; inhibition, % at 10 µM; actives 8% (n = 2,300); AID 602385; shares compounds with DNMT1 inh;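 active = average inhibition of at least 30% in the single-concentration confirmation test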
Beacon interf: shows spectral interference in the DNMT1 beacon assay | shares compounds with DNMT1 inh | DNMT1 molecular beacon spectral interference counterscreen, fluorescence 485/520 | activation (fluorescence interference), % at 10 µM | actives 1% (n = 2,300) | AID 602387;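 active = activation of at least 30% at 10 µM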;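 also: DNMT1 catalytic domain with a HinP1I cleavage step and a FAM/dabcyl DNA beacon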
The depositor's hits bear a star; . = no result shown.

SMILES	Scp-1 inhibitor	DNMT1 inh	STEP inh	LMPTP inh	SUMO1 PPI mod	DNMT1 inh conf	Beacon interf	others
Cc1c(NS(=O)(=O)c2cccc(C(=O)NCc3ccco3)c2)c(=O)n(-c2ccccc2)n1C	39	78*	4	-4	0	2	3
Cc1c(CCC(=O)O)c(=O)oc2cc3oc4c(c3cc12)CCCC4	-1	91*	-1	0	14	1	3
COCCCn1c(=N)c(C(N)=S)cc2c(=O)n3cccc(C)c3nc21	-9	54*	7	6	22	4	1
CCc1nc(CNC(=O)C2CCC(=O)N(Cc3ccccc3F)C2)no1 (centres undefined)	-5	4	-3	-2	0	.	.
Cc1ccc(-c2nnn3c2nc(NCCc2ccc(S(N)(=O)=O)cc2)c2ccccc23)cc1	-2	89*	2	21	-4	7	-2
O=C(c1cc(=O)c2ccccc2o1)N1CCCc2ccccc21	-7	84*	-2	0	-3	4	5
Cc1cccc(N=C2NC(=O)/C(=C/C=C/c3ccco3)S2)c1C	66*	94*	4	27	40*	10	3
Cc1cc(/C=N/NC(=O)c2ccncc2)c(C)n1-c1ccccc1	-3	1	-1	0	-4	.	.
Cc1ccc(NCc2ccccc2O)cc1	-11	-2	-4	-1	2	.	.
Cn1c2ccccc2c(=O)c2c(=O)n(-c3ccccc3)c(C3CCCCC3)nc21	2	12	9	2	9	.	.
NC(=O)c1cc(S(=O)(=O)NCc2ccc(F)cc2)cs1	-5	-1	-2	0	2	.	.
Nc1cccc(C(=O)OCC(=O)Nc2cccc3c2C(=O)c2ccccc2C3=O)c1	17	-10	-3	0	19	.	.
CC(=O)Oc1ccccc1/C=C/c1ccc2ccccc2[n+]1C	17	1	-3	-1	-29	.	.
O=[N+]([O-])c1ccc(/C=C/C2=NN(c3ccccc3)C(c3ccco3)C2)o1 (centres undefined)	79*	75*	5	10	-16	2	5
CCc1nc2c(OCCOc3ccc(F)cc3)cccn2c1N(C)C(=O)C(C)C	.	0	-1	-1	-1	.	.
O=C(Cc1cccs1)Nc1nc2c(ccc3ccccc32)s1	-18	-12	0	4	-2	.	.
C/C(=N\Nc1ccc(Cl)c(C(=O)O)c1)c1cccs1	42	13	2	-1	15	.	.
Cc1ccccc1NS(=O)(=O)c1ccc(C2CNC(=O)C2)cc1 (centres undefined)	1	2	-2	-2	0	.	.
Cc1nc(N2CCN(c3ccccn3)CC2)c2c(C)c(C(=O)N3CCN(c4ccccc4F)CC3)sc2n1	-3	-6	3	7	-116	.	.
C=C(C)[C@@H]1CC[C@]2(C(=O)O)CC[C@]3(C)C(CCC4[C@@]5(C)CC[C@H](O)C(C)(C)C5CC[C@]43C)C12 (some centres undefined)	-4	60*	4	0	3	-1	-16
COc1ccccc1-c1nnc(NC(=O)c2ccc3c(c2)OCO3)s1	-4	55*	0	3	2	2	-5
Nc1cc(S(=O)(=O)Nc2ccc(Cl)cc2)ccc1N1CCOCC1	-1	169*	13	2	1	2	4
CC(C)n1cc(/C=N/Nc2ccc(Cl)c(C(=O)O)c2)c2ccccc21	.	82*	91*	54*	114*	14	3
O=C(CSc1nc2ccccc2c2nc3ccccc3n12)NCc1ccco1	25	71*	2	6	6	15	1
COCCN(C(=O)c1cc2c(s1)CCC2)c1c(N)n(CC(C)C)c(=O)[nH]c1=O	46	61*	4	6	6	7	5
SMILES	Scp-1 inhibitor	DNMT1 inh	STEP inh	LMPTP inh	SUMO1 PPI mod	DNMT1 inh conf	Beacon interf	others
CN1[C@@H](COCc2ccccc2)C=CS1(=O)=O	.	0	0	0	-1	.	.
CC(C)(CCc1ccccn1)C(=O)CCCc1ccccn1	-15	7	1	1	3	.	.
Cc1cc2nc3c(=O)n(C4CCCCC4)c(=O)[nH]c3nc2cc1N	-9	58*	-106	-5	-11	64*	34*
COc1ccccc1C1C2=C(CC(C)(C)CC2=O)N(CC(=O)O)C2=C1C(=O)CC(C)(C)C2	-8	52*	0	-1	-8	7	9
Cn1cc(CN2C[C@H]3CC[C@H]2C3)c(-c2ccccc2F)n1	2	58*	2	-1	4	4	3
CC(CCc1ccccn1)(CCc1ccccn1)C(=O)c1ccccc1	-18	6	-3	0	4	.	.
C[C@H]1c2cccc(O)c2C(O)=C2C(=O)[C@]3(O)C(O)=C(C(N)=O)C(=O)[C@@H](N(C)C)C3[C@@H](O)C21 (some centres undefined)	14	2	2	1	1	.	.
O=C(NCC1CC1)c1ccc(-c2cn[nH]c2)c2ccoc12	.	6	-1	-9	2	.	.
COc1ccc(-c2csc(Nc3ccc(S(N)(=O)=O)cc3)n2)cc1OC	10	63*	-3	2	33	4	14
O=C(OCC(=O)N1N=C(c2ccc(Cl)cc2)CC1c1ccco1)c1cccnc1 (centres undefined)	17	81*	-1	10	9	3	3
COc1ccc(Cl)cc1NC(=O)c1cccc([N+](=O)[O-])c1O	-13	66*	2	0	-8	1	0
CC(=O)c1ccc(NC(=S)N2CCN(CCN3C(=O)c4cccc5cccc(c45)C3=O)CC2)cc1	0	55*	4	2	-2	1	-3
COc1ccc(NC(=O)C2Cc3c(-c4ccc5c(c4)OCO5)ccnc3O2)cc1OC (centres undefined)	.	0	0	1	8	.	.
COC(=O)c1ccc(CCc2cc(O)ccc2O)cc1	-10	72*	-1	0	-2	4	5
CCNC(=O)COC(=O)c1cc(-c2ccco2)nc2ccccc12	70*	71*	0	5	-2	12	3
CC(C)(C)c1ccc(OCC(=O)NCc2ccco2)cc1	-13	4	2	0	1	.	.
C#CCOCCOCCOCCNc1nc(N2CCN(C(=O)CCCCCCCCCCNC(=O)[C@H](CCCCN)n3cc(C)nn3)CC2)nc(N2CCN(C(=O)CCCCCCCCCCNC(=O)[C@@H]([C@H](C)O)n3cc(C)nn3)CC2)n1	8	-71	1	-3	-154	.	.

Assay outcomes (PubChem)
